We go through seven compounds from ChEMBL document CHEMBL1122368, “Synthesis and antihypertensive activity of some new quinazoline derivatives” (1983).

Structures are written as SMILES.

The test system of one assay is Rattus norvegicus. In words: Hypotensive activity in anesthetized rats, dose that produced a 30% fall in mean blood pressure after 30 minutes. It is filed as functional. The essentials:
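Normotensive rats under urethane anaesthesia, arterial pressure recorded, femoral vein cannulated. Dosing iv in rising doses (0.01, 0.1, 1, 10 μmol/kg) at 30-min intervals, 1 mL/kg over 2 min; solvent controls; colonic temperature 38.0 ± 0.3 °C. Fall in pressure read 30 min after injection. ED30 is the dose (μmol/kg) giving a 30% fall in mean blood pressure.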
In turn, `COc1cc2nc(N3CCC(C(=O)N4CCCCC4)CC3)nc(N)c2cc1OC.Cl` showed an ED30 of 0.08 µM/kg.

As to `CCC(=O)C1CCN(c2nc(N)c3cc(OC)c(OC)cc3n2)CC1.Cl`, the ED30 stood at 30 µM/kg.

For the compound `COc1cc2nc(N3CCC(C(=O)N4CCCCCC4)CC3)nc(N)c2cc1OC.Cl`, the ED30 worked out at 0.05 µM/kg.

In turn, `COc1cc2nc(N3CCCC(C(=O)N4CCCC4)C3)nc(N)c2cc1OC.Cl` (stereo in doubt; 6i) showed an ED30 of 30 µM/kg.

On to `COc1cc2nc(N3CCC(C(=O)N4CCCCC4C)CC3)nc(N)c2cc1OC.Cl` (centres undefined), for which the ED30 amounted to 0.9 µM/kg.

Take `CCCCC(O)C1CCN(c2nc(N)c3cc(OC)c(OC)cc3n2)CC1.Cl` (centres undefined): the ED30 amounted to 0.7 µM/kg.

For `COc1cc2nc(N3CCC(C(=O)N4CCC4)CC3)nc(N)c2cc1OC.Cl`, the ED30 amounted to 0.4 µM/kg.

Another assay has as its system Rattus norvegicus. In words: Hypotensive activity in anesthetized rats, dose that produced a 30% fall in mean blood pressure. The assay is classed as functional. The essentials:
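Normotensive rats under urethane anaesthesia, arterial pressure recorded, femoral vein cannulated. Dosing iv in rising doses (0.01, 0.1, 1, 10 μmol/kg) at 30-min intervals, 1 mL/kg over 2 min; solvent-treated controls. Colonic temperature held at 38.0 ± 0.3 °C. Effect read at its maximum, 1–5 min after injection. ED30 is the dose (μmol/kg) giving a 30% fall in mean blood pressure.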
For `COc1cc2nc(N3CCC(C(=O)N4CCCCC4)CC3)nc(N)c2cc1OC.Cl`, the ED30 was determined as 0.02 µM/kg.

For the compound `CCC(=O)C1CCN(c2nc(N)c3cc(OC)c(OC)cc3n2)CC1.Cl`, the ED30 came to 5 µM/kg.

`COc1cc2nc(N3CCC(C(=O)N4CCCCCC4)CC3)nc(N)c2cc1OC.Cl`: the ED30 was determined as 0.01 µM/kg.

As to `COc1cc2nc(N3CCCC(C(=O)N4CCCC4)C3)nc(N)c2cc1OC.Cl` (stereo in doubt; 6i), the ED30 was 12 µM/kg.

In turn, `COc1cc2nc(N3CCC(C(=O)N4CCCCC4C)CC3)nc(N)c2cc1OC.Cl` (centres undefined) had an ED30 of 0.1 µM/kg.

In turn, `CCCCC(O)C1CCN(c2nc(N)c3cc(OC)c(OC)cc3n2)CC1.Cl` (centres undefined) returned an ED30 of 0.1 µM/kg.

Regarding `COc1cc2nc(N3CCC(C(=O)N4CCC4)CC3)nc(N)c2cc1OC.Cl`, the ED30 worked out at 0.07 µM/kg.
